# Calls of active or inactive are those of the source. No cut-off for these calls is given here.
# Columns and labels:
# [1] = Plasma clearance in Sprague-Dawley rat at 1 mg/kg, iv administered as single dose by LC-MS/MS analysis; type: ADME, organism-based
# Method in brief: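 Single iv dose, 1 mg/kg in rat or 2 mg/kg in mouse; plasma PK parameters derived; brain/plasma ratio taken at 1 h postdose (rat) or 30 min postdose (mouse). Mean of 3 rats; 2 mice for mouse Cmax and brain/plasma.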
# [2] = Volume of distribution in Sprague-Dawley rat at 1 mg/kg, iv administered as single dose by LC-MS/MS analysis; type: ADME, organism-based; details: in vivo
# Method in brief: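 Single intravenous dose: rats 1 mg/kg, mice 2 mg/kg. Plasma concentration–time data yielded Cmax, t1/2, AUC0−∞, plasma clearance and volume of distribution. Values are mean ±SEM of 3 animals.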
# [3] = Cmax in C57BL/6 mouse plasma at 10 mg/kg, po administered as single dose by LC-MS/MS analysis; type: ADME, organism-based; set-up: dose 10 mg/kg, route oral
# Method in brief: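 Mice given 10 mg/kg orally. Plasma Cmax was determined and brain concentration measured at 30 min postdose. Values are the mean (±SEM) of 2 mice.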
# [4] = AUC (0 to infinity) in Sprague-Dawley rat plasma at 10 mg/kg, po administered as single dose by LC-MS/MS analysis; type: ADME, organism-based; set-up: dose 10 mg/kg, time infinity, route oral
# Method in brief: (§1)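 Rats given a single oral dose of 10 mg/kg. The first plasma sample was taken at 15 min, and sampling continued to 24 h postdose. Brain was sampled at 30 min. Values are the mean (±SEM) of 3 rats.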
# [5] = Drug uptake in Sprague-Dawley rat brain at 10 mg/kg, ip after 30 mins post dose administered as single dose by LC-MS/MS analysis; type: ADME, organism-based; details: read-out: Drug uptake
# Method in brief: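 Rats dosed ip at 10 or 30 mg/kg. Plasma Cmax, Tmax, half-life and AUC0–inf were determined. Brain concentration was measured 30 min postdose, and brain/plasma ratio was taken at 30 min. Values are the mean (±SEM) of 3 rats.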
# [6] = Drug uptake in Sprague-Dawley rat brain at 10 mg/kg, po after 30 mins post dose administered as single dose by LC-MS/MS analysis; type: ADME, organism-based; details: read-out: Drug uptake; method in brief: as §1
# [7] = Ratio of drug level in C57BL/6 mouse brain to plasma at 10 mg/kg, po after 30 mins post dose administered as single dose by LC-MS/MS analysis; type: ADME, organism-based; details: read-out: BPR
# Method in brief: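 Single dose ip (10 or 30 mg/kg, rat) or oral (10 mg/kg, rat or mouse); plasma Cmax, Tmax, half-life, AUC0−inf derived; brain concentration and brain/plasma ratio at 30 min postdose. Mean of 3 rats or 2 mice.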
# [8] = Ratio of drug uptake in Sprague-Dawley rat brain at 10 mg/kg, po to EC50 for rat mGlu4 receptor expressed in HEK293 cells
# Method in brief: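 Rats received a single ip or oral dose. Brain concentration was measured 30 min postdose, mean of 3 rats, and divided by the EC50 measured in cell lines overexpressing rat mGluR4.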
# [9] = system: Plasma; experiment: Drug level in Sprague-Dawley rat plasma at 10 mg/kg, po administered as single dose measured at 24 hrs post dose by LC-MS/MS analysis; type: ADME, organism-based; details: in vivo; method in brief: as §1
# [10] = system: Mus musculus; experiment: Anti-parkinson's activity in C57BL/6 mouse assessed as brain concentration required for reversal of haloperidol-induced catalepsy at 30 mg/kg, ip after 40 mins; type: functional
# [11] = Plasma concentration in Sprague-Dawley rat at 30 mg/kg, ip after 240 mins; type: ADME, organism-based
# Method in brief: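 Rats dosed 30 mg/kg ip; plasma sampled over time, brain measured at 30 and 60 min; brain/plasma ratio averaged over 30 and 60 min.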
# [12] = Drug uptake in Sprague-Dawley rat brain at 30 mg/kg, ip after 30 mins; type: ADME, organism-based; details: read-out: Drug uptake
# [13] = Drug uptake in Sprague-Dawley rat brain at 30 mg/kg, ip after 120 mins; type: ADME, organism-based; details: read-out: Drug uptake
# [14] = Drug uptake in Sprague-Dawley rat brain at 10 mg/kg, po after 60 mins post dose administered as single dose by LC-MS/MS analysis; type: ADME, organism-based; details: read-out: Drug uptake
# Method in brief: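 Rats given a single oral dose of 10 mg/kg. Brain concentrations were measured at 30, 60 and 90 min postdose, and brain AUC0–inf was determined. Values are the mean of three rats. Lower limit of quantification was 1 ng/mL.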
# [15] = system: Rattus norvegicus; experiment: Toxicity in 6-OHDA induced parkinsonian motor deficit Sprague-Dawley rat model assessed as induction of overacting rearing behavior up to 30 mg/kg, ip in presence of L-dopa; type: organism-based; details: in vivo
# [16] = molecular target: T1, Metabotropic glutamate receptor 4 (Homo sapiens, UniProt Q14833); experiment: Agonist activity at recombinant human mGlu4 receptor expressed in HEK293 cells co-expressing chimeric Gi/Gq protein assessed as increase in calcium flux at 3 uM after 10 mins by Fluo4-AM dye based fluorescence assay relative to control; type: functional, cell-based
# Method in brief: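 Human mGluR4 co-expressed in HEK293 cells with the chimeric Gi/Gq (GqTOP) protein, loaded with Fluo4-AM. Compound was added alone and calcium signal recorded for 10 min, compared with the buffer-evoked basal signal.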
# [17] = molecular target: T1, Metabotropic glutamate receptor 4; experiment: Positive allosteric modulation of recombinant human mGlu4 receptor expressed in HEK293 cells co-expressing chimeric Gi/Gq protein assessed as fold shift in glutamate-induced calcium flux at 3 uM preincubated for 10 mins followed by glutamate addition measured for 3 mins by Fluo4-AM dye based fluorescence assay; type: functional, cell-based
# Method in brief: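 HEK-293 cells transiently co-transfected by electroporation with human mGluR4 and chimeric Gi/Gq (GqTOP) were cultured 24 h, FCS-starved 3 h, then loaded 1 h 30 min with 1 μM Fluo4-AM in HBSS/20 mM HEPES buffer containing probenecid and 0.1% BSA. Compound was added for 10 min, then glutamate (10 or 20 concentrations over 4.5 logs), read 3 min (ex 485/em 525 nm). The fold change in glutamate potency with vs without compound gives the shift.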
# [18] = molecular target: D(1A) dopamine receptor (Homo sapiens) (UniProt P21728); experiment: Positive allosteric modulation of D1 receptor (unknown origin) at 10 uM
# [19] = molecular target: D(2) dopamine receptor (Homo sapiens) (UniProt P14416); experiment: Positive allosteric modulation of D2L receptor (unknown origin) at 10 uM
# [20] = molecular target: Adenosine receptor A2a (Homo sapiens) (UniProt P29274); experiment: Positive allosteric modulation of A2A receptor (unknown origin) at 10 uM
# [21] = molecular target: Tyrosine-protein kinase JAK3 (Homo sapiens) (UniProt P52333); experiment: Inhibition of JAK3 (unknown origin) at 10 uM
# [22] = system: Rattus norvegicus; experiment: Protection against 6-OHDA induced parkinsonian motor deficit in Sprague-Dawley rat assessed as increase in slow activity at 30 mg/kg, ip after 30 to 120 mins post administration; type: functional, organism-based
# Method in brief: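 Adult male Sprague−Dawley rats with bilateral 6-OHDA striatal lesions given compound 30 mg/kg ip or vehicle at T0; spontaneous locomotor activity (active time, slow activity, rearing) counted in 5-min bins versus pre-surgery vehicle; n = 10.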
# [23] = molecular target: Metabotropic glutamate receptor 2 (Homo sapiens) (UniProt Q14416); experiment: Activity at human mGlu2 receptor expressed in HEK293 cells co-expressing Gi/Gq assessed as effect on EC20/EC80 glutamate-induced intracellular calcium level up to 10 uM preincubated for 10 mins followed by glutamate addition measured for 3 mins by Fluo4-AM dye based fluorescence assay; type: functional, cell-based
# Method in brief: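 HEK-293 cells were electroporated with the human mGluR plus a promiscuous or chimeric G protein and cultured 24 h, then serum-starved 3 h. Cells were loaded 1.5 h with 1 μM Fluo4-AM in HBSS/HEPES buffer with probenecid and 0.1% BSA. Compound was added for 10 min, then glutamate at EC20 (PAM) or EC80 (NAM), and fluorescence (ex 485/em 525) was read for 3 min.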
# T1 sequence (Q14833 whole entry): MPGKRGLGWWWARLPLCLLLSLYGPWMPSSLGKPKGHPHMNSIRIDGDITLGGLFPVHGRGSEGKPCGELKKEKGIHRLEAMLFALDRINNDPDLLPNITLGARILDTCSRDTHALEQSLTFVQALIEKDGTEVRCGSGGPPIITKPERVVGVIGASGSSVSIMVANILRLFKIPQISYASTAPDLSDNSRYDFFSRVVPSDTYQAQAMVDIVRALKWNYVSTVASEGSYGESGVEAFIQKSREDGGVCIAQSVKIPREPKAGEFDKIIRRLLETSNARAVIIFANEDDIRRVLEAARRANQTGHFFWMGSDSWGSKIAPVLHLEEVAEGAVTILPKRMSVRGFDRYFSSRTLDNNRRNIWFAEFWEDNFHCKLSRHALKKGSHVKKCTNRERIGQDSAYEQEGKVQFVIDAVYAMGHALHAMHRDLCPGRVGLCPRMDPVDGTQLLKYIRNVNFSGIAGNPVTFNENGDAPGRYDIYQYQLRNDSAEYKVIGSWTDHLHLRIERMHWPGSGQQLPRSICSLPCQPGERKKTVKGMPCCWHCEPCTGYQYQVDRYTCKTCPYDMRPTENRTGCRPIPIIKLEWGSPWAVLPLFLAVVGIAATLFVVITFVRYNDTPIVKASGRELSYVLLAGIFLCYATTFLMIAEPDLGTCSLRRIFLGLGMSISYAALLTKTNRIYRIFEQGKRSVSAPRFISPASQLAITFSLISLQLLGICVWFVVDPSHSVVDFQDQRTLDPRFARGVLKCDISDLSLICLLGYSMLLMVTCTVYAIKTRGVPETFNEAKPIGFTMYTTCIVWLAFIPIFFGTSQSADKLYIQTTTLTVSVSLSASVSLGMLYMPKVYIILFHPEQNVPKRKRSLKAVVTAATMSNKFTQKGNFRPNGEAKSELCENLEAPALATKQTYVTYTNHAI
# Metabotropic glutamate receptor 2 (Homo sapiens), sequence (Q14416 19-872 limits assumed): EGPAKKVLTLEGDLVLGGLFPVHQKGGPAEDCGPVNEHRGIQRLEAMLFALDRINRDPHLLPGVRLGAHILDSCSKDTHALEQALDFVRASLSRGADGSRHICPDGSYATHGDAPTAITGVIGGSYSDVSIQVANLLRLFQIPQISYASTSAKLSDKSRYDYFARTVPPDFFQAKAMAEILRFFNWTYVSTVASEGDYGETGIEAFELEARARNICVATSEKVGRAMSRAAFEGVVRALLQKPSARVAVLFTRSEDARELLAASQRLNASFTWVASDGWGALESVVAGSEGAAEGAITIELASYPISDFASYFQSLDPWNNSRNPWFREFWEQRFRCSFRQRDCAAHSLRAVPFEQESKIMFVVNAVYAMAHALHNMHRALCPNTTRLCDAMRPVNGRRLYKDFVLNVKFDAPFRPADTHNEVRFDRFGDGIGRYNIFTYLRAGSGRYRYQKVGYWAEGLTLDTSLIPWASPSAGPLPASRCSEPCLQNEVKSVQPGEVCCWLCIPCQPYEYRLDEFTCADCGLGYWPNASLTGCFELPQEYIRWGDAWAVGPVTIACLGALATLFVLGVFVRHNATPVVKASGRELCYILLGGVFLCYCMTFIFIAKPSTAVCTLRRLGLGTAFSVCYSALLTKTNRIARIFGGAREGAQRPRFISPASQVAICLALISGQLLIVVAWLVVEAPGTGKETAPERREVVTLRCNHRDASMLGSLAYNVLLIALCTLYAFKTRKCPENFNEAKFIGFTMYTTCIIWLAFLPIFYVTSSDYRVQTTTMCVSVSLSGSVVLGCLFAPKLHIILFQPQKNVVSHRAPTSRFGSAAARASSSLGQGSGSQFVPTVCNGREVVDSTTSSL
# Adenosine receptor A2a (Homo sapiens), sequence (P29274 whole entry): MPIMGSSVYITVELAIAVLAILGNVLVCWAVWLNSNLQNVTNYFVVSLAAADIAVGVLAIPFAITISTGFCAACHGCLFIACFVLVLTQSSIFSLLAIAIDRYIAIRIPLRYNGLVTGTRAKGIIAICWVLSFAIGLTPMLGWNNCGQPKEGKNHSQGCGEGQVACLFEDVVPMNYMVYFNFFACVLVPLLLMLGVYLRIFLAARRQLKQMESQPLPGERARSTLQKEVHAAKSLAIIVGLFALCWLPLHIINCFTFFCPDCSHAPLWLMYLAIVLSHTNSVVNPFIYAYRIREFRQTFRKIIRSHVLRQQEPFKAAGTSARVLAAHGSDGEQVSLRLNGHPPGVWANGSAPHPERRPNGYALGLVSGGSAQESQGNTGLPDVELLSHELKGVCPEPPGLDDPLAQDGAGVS
# Tyrosine-protein kinase JAK3 (Homo sapiens), sequence (P52333 whole entry): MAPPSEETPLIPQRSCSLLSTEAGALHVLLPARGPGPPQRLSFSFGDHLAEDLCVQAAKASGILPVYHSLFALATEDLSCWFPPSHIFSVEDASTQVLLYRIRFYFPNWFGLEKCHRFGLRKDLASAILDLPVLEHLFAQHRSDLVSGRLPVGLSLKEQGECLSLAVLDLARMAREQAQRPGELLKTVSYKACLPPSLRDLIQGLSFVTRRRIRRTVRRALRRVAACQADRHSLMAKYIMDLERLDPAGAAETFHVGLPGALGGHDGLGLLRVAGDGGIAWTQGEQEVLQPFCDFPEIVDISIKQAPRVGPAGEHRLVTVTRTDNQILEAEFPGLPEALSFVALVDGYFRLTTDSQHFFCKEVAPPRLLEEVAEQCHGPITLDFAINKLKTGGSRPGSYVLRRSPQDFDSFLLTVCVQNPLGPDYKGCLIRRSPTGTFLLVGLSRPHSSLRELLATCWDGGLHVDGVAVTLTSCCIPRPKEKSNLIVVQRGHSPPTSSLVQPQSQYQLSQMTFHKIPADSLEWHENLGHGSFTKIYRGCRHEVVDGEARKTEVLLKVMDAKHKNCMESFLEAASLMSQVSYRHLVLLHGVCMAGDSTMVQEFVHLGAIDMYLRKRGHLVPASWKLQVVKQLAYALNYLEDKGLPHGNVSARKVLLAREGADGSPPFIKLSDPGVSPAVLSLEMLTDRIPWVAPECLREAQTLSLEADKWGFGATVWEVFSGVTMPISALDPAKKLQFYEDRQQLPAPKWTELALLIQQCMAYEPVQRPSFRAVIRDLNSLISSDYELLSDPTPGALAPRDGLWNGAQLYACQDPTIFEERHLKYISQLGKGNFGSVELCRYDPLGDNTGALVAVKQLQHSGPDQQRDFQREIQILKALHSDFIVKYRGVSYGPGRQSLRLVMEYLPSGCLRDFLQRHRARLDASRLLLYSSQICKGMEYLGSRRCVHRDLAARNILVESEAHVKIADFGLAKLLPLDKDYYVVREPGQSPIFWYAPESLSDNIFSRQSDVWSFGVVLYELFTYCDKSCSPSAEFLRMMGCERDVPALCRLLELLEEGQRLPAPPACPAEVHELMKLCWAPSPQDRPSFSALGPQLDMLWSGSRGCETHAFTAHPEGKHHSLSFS
# D(1A) dopamine receptor (Homo sapiens), sequence (P21728 whole entry): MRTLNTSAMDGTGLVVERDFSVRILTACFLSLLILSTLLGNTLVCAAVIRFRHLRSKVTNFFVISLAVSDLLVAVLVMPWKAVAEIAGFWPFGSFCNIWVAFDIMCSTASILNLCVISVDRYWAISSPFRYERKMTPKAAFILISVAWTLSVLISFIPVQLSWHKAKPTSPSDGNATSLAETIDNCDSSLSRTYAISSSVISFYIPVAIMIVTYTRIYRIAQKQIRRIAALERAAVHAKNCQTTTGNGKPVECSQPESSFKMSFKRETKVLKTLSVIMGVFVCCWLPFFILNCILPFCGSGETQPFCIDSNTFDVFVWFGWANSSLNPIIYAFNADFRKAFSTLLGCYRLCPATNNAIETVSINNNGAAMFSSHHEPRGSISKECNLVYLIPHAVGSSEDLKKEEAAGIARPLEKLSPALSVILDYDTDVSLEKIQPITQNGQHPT
# D(2) dopamine receptor (Homo sapiens), sequence (P14416 whole entry): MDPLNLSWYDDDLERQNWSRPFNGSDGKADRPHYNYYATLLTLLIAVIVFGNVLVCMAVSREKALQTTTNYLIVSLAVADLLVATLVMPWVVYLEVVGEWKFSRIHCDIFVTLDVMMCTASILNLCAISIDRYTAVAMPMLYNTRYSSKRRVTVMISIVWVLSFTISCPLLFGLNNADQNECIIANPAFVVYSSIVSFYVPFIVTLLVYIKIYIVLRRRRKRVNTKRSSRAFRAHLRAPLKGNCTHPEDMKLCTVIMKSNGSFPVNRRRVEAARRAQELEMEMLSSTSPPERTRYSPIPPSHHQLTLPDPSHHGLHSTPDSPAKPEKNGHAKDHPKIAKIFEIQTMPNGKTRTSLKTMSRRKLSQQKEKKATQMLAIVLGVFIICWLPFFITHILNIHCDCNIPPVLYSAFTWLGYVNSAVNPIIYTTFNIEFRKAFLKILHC
structure (smiles),measurement,setting,value
O/N=c1\cc(-c2cc3cccn3cn2)oc2ccc(OCCN3CCOCC3)cc12 [listing 1 of 2 here],clearance,[1],113 mL/min/kg
same,Vd,[2],6.5 L/kg
same,Cmax,[3],229 ng/mL
same,AUC(0-inf),[4],903 ng·h/mL
same,concentration at 0.5 h,[5],5650 ng/g
same,concentration at 0.5 h,[6],454 ng/g
same,Kp at 0.5 h,[7],1.7
same,Ratio,[8],0.3
same,Drug uptake,[9],2 to 10%
same,fEC50,[10],5 nM
same,concentration at 4 h,[11],99 ng/mL
same,concentration at 0.5 h,[12],22800 ng/g
same,concentration at 2 h,[13],1740 ng/g
same,concentration at 1 h,[14],262 ng/g
same,Activity,[15],Non-Toxic
O/N=c1\cc(-c2cc3cccn3cn2)oc2ccc(OCCN3CCOCC3)cc12 [listing 2 of 2 here],Activity,[16],19%
same,fold change (FC),[17],10
same,Activity,[18],inactive
same,Activity,[19],inactive
same,Activity,[20],inactive
same,inhibition,[21],inactive
same,Activity,[22],Active
same,Activity,[23],inactive

# Reference: ChEMBL document CHEMBL4017520, “Discovery, Structure-Activity Relationship, and Antiparkinsonian Effect of a Potent and Brain-Penetrant Chemical Series of Positive Allosteric Modulators of Metabotropic Glutamate Receptor 4” (J Med Chem, 2017)
